In article PMC3269097 (Journal of Medicinal Chemistry, 2011):

How the values were obtained:
human GluK2 = human GluK2 (Homo sapiens, UniProt Q13002); format: cell-based; conditions: tested at a concentration of 100 μM
Summary of the method: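 HEK293 cells stably expressing homomeric human GluK2(Q), passaged no more than 20 times. Ca2+ influx read by fluorescence plate reader with concanavalin A present. Test compound is added over a range of concentrations, then L-glutamate plus antagonist (final glutamate 10 μM). Curves are fitted with slope fixed at 1 and top/bottom fixed at 100%/0% inhibition. KB is derived from IC50 by Cheng-Prusoff.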

GluN1a/GluN2B NMDAR [1] = molecular target: GluN1a/GluN2B NMDAR (Rattus norvegicus, UniProt Q00960); format: cell-based; conditions: at a concentration of 100 μM
GluN1a/GluN2B NMDAR [2] = molecular target: GluN1a/GluN2B NMDAR (Rattus norvegicus, UniProt P35439+Q00960); format: cell-based
Sequence of GluN1a/GluN2B NMDAR (Rattus norvegicus, UniProt P35439+Q00960) (Q00960 27-1482, other chains not shown): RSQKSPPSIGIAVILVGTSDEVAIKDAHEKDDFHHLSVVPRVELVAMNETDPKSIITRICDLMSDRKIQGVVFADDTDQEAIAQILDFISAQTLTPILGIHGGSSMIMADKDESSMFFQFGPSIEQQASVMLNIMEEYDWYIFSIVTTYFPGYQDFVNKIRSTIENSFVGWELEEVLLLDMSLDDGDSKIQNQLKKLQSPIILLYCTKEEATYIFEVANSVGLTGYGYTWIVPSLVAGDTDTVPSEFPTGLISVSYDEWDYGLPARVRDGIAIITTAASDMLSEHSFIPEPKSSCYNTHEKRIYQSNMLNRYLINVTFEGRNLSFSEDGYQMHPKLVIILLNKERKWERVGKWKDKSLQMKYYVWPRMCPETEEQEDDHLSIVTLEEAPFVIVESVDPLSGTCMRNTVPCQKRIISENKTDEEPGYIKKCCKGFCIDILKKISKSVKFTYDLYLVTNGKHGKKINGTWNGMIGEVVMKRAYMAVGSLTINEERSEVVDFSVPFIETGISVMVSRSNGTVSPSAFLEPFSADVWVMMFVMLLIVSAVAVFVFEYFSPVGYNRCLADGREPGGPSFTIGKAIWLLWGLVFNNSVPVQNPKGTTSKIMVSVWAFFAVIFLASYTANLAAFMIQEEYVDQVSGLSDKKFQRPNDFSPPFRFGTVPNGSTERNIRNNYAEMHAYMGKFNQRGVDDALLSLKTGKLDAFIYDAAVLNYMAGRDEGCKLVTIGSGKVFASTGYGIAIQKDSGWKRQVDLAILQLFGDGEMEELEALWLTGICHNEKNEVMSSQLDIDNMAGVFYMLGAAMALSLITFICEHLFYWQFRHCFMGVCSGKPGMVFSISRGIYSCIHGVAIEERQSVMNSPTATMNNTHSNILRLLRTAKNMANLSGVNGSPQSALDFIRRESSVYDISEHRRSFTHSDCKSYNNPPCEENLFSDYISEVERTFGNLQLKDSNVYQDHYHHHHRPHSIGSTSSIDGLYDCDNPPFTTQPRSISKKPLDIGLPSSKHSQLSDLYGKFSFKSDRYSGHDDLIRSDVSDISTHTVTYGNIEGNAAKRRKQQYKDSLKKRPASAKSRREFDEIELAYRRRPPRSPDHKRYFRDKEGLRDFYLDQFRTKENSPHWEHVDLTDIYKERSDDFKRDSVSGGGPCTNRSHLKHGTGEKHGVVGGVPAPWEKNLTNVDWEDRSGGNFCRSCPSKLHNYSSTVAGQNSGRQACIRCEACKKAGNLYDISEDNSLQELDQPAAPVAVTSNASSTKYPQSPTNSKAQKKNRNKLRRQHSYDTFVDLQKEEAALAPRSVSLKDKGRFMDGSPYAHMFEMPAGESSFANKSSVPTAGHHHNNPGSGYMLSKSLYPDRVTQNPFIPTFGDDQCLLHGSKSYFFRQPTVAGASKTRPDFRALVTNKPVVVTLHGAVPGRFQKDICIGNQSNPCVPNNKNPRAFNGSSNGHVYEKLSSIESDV

GluN1a/GluN2A NMDAR [3] = molecular target: GluN1a/GluN2A NMDAR (Rattus norvegicus, UniProt Q00959); format: cell-based; conditions: at a concentration of 100 μM
GluN1a/GluN2A NMDAR [4] = molecular target: GluN1a/GluN2A NMDAR (Rattus norvegicus, UniProt P35439+Q00959); format: cell-based
Sequence of GluN1a/GluN2A NMDAR (Rattus norvegicus, UniProt P35439+Q00959) (Q00959 23-1464, other chains not shown): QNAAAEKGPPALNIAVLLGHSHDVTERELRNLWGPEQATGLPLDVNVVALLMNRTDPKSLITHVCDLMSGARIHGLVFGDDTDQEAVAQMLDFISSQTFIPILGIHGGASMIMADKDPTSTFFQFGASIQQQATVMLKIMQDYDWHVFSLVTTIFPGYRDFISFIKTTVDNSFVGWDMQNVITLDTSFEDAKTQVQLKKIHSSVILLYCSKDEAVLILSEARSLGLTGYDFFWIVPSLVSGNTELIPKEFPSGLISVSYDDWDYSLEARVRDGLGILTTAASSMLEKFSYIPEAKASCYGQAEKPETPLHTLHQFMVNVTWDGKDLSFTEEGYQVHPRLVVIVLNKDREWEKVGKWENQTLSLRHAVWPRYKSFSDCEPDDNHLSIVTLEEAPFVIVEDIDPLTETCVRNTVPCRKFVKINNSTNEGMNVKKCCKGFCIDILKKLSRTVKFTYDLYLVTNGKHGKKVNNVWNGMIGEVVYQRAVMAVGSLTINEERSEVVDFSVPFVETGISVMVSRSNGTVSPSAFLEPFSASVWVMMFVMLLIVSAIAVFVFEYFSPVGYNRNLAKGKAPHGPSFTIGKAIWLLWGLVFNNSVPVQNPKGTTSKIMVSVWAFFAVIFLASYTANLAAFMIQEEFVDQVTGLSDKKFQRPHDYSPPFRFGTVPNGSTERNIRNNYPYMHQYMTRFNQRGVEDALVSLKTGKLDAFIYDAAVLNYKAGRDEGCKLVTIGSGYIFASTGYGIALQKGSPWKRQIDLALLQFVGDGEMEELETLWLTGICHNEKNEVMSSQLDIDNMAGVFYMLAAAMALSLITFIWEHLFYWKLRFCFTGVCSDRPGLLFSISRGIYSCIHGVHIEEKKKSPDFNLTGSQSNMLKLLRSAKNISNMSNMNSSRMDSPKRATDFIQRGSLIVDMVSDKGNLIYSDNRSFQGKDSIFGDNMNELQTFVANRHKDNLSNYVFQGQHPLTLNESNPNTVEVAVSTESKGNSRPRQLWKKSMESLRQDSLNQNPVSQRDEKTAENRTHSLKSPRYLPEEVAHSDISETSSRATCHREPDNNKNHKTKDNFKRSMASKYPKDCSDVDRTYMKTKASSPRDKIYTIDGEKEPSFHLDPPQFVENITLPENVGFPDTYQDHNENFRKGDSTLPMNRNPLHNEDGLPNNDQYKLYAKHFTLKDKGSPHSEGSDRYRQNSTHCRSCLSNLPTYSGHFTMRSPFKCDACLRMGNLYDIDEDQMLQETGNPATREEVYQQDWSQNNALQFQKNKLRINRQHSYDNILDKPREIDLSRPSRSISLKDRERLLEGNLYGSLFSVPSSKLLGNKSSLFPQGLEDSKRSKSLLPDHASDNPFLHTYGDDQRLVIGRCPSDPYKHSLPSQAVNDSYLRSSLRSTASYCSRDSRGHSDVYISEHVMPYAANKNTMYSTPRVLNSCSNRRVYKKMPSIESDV

Solubility observations = format: physicochemical; conditions: for water solubility: at higher concentrations
AMPARs = conditions: competition binding assays; ref [5c]; cited from earlier work
human GluK1 [5] = molecular target: T1, human GluK1 (Homo sapiens, UniProt P39086); format: cell-based; conditions: from KB values
T1 sequence (P39086 31-905 isoform P39086-2 limits assumed): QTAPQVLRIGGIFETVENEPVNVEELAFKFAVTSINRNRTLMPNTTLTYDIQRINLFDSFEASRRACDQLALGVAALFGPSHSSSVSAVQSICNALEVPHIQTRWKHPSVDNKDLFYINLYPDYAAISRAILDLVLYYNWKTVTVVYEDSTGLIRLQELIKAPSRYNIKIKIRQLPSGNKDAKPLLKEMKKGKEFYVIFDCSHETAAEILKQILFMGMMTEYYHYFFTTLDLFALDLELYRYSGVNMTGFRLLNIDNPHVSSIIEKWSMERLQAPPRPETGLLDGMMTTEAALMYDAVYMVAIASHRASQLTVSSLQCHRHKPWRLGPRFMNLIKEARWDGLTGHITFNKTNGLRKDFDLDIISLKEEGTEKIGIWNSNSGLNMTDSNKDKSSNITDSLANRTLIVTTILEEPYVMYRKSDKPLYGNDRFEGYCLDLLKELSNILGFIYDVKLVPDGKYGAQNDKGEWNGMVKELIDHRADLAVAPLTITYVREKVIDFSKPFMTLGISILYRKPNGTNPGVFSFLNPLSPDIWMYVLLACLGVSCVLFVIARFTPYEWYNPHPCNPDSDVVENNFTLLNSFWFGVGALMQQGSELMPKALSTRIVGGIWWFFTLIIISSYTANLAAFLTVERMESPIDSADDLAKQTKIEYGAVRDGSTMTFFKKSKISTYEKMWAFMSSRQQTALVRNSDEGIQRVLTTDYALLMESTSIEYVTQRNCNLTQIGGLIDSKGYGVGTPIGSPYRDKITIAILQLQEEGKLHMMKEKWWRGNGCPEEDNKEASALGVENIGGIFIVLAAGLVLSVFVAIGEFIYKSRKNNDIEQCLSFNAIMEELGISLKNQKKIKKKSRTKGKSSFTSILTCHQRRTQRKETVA

[6] = system: male Wistar rats with partial saphenous nerve ligation injury (PSNI); assay: Nociceptive behaviour in rats, partial saphenous nerve ligation injury; format: in vivo, rat
Summary of the method: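 Male Wistar rats (~250 g) habituated to testing, tested before saphenous nerve injury. Test compound or vehicle given i.p. (n=5/group), testing starts 15 min later. Von Frey hairs applied to the plantar hindpaw (≤5 s, five times per paw, both paws); thresholds taken from stimulus-response curves. Radiant-heat withdrawal latency is the mean of three stimulations per paw.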

wildtype (WT) GluK3 = wildtype (WT) GluK3 (Homo sapiens, UniProt Q13003); assay: [3H]kainate competition binding to wildtype GluK3 membranes; conditions: 18i 100 μM, 300 μM, 1 mM; 20 nM [3H]kainate
Summary of the method: (§1)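 Filtration binding on human GluK3a membranes. Wildtype comes from stably transfected HEK293 (hygromycin); the A660S mutant is transiently PEI-transfected for 48 h. Membranes are prepared by hypotonic sonication and washed in 50 mM Tris-citrate pH 7.4. Assay uses 20 nM [3H]kainate, with 1 mM kainate defining non-specific binding. Test compound at 100 μM, 300 μM and 1 mM; three experiments in triplicate.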

[7] = molecular target: GluK3 A660S mutant receptor (Homo sapiens, UniProt Q13003, A691S); assay: [3H]kainate competition binding to GluK3 A660S mutant membranes; conditions: 18i 100 μM, 300 μM, 1 mM; 20 nM [3H]kainate; compared with wild type
Summary of the method: as §1

human GluK1 [8] = molecular target: T1, human GluK1; assay: Electrophysiological assay; format: cell-based; conditions: electrophysiological assays
Summary of the method: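 Whole-cell patch clamp at −70 mV on HEK293 cells stably expressing homomeric human GluK1 or GluK3. Cells are bathed in HBS pH 7.4 at 20°C and lifted into a piezo-driven theta tube. 30 mM glutamate is applied for 100 ms every 20 s. Antagonist is added to both barrels for about 2 min, giving 5 concentrations per cell, each averaged over 6 sweeps. IC50 values are reported with 95% confidence intervals.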

native AMPARs = format: cell-based, rat; conditions: 100 μM, n=4
Summary of the method: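 Field EPSPs in transverse rat hippocampal slices (400 μm), perfused at 29°C. Mossy fibers stimulated via the dentate granule cell layer every 60 s. Responses averaged every 2 min and measured as 20–80% slope. Test compound at 100 μM perfused for 30 min. Results expressed as % of control slope, mean ± s.e.m., n=4, compared by Student's t test.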

GluN1a/GluN2D NMDAR [9] = molecular target: GluN1a/GluN2D NMDAR (Rattus norvegicus, UniProt Q62645); format: cell-based
GluN1a/GluN2C NMDAR = GluN1a/GluN2C NMDAR (Rattus norvegicus, UniProt P35439+Q00961); format: cell-based
GluN1a/GluN2D NMDAR [10] = molecular target: GluN1a/GluN2D NMDAR (Rattus norvegicus, UniProt P35439+Q62645); format: cell-based

Sequence of human GluK2 (Q13002 32-908): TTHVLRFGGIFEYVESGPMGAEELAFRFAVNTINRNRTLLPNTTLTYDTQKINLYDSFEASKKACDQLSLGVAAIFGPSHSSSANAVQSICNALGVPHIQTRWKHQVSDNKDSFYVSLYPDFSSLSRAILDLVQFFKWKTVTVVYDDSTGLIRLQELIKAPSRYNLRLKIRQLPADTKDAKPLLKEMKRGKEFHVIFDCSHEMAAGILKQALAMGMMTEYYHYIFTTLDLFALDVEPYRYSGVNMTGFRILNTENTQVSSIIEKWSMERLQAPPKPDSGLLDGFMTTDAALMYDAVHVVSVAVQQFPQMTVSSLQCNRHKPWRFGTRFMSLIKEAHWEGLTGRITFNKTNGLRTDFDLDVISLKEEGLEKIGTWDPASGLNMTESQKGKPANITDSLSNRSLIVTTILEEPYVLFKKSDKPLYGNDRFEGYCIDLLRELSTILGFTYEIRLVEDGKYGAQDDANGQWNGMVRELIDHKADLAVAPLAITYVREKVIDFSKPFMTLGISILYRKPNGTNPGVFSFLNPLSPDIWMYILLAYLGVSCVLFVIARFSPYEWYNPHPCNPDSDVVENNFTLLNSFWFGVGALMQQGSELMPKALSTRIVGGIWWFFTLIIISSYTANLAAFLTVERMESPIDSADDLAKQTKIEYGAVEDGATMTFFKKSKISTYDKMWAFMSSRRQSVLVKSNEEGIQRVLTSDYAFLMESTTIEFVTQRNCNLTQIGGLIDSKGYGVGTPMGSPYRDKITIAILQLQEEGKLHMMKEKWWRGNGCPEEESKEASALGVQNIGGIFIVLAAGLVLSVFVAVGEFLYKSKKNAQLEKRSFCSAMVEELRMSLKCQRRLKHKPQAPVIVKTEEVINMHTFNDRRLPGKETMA

O=C(O)[C@H]1NCCN(C(=O)c2ccc3cc(I)ccc3c2)[C@H]1C(=O)O (relative stereo) [Compound 18c, (2R*,3S*)-1-(6-Iodonaphthalene-2-carbonyl)piperazine-2,3-dicarboxylic acid]
GluK2 antagonist activity (human GluK2): no GluK2 antagonist activity

O=C(O)[C@H]1NCCN(C(=O)c2ccc3cc(-c4ccccc4)ccc3c2)[C@H]1C(=O)O (relative stereo) [Compound 18d, (2R*,3S*)-1-(6-Phenylnaphthalene-2-carbonyl)piperazine-2,3-dicarboxylic acid]
antagonism of GluN2B (GluN1a/GluN2B NMDAR [1]): 30–37% | IC50 (GluN1a/GluN2B NMDAR [2]): > 100 µM | antagonism of GluN2A (GluN1a/GluN2A NMDAR [3]): 30–37% | IC50 (GluN1a/GluN2A NMDAR [4]): > 100 µM | GluK2 antagonist activity (human GluK2): no GluK2 antagonist activity | solubility in electrophysiological recording buffer (Solubility observations; 300 μM, room temperature, visible light scattering): insoluble at high concentrations | water solubility (Solubility observations): poor water solubility

O=C(O)[C@H]1NCCN(C(=O)c2ccc3cc(Br)c4ccccc4c3c2)[C@H]1C(=O)O (relative stereo) [Compound 18h, (2R*,3S*)-1-(9-Bromophenanthrene-3-carbonyl)piperazine-2,3-dicarboxylic acid]
inhibition of [3H]AMPA binding (AMPARs): only very weak inhibitors

O=C(O)[C@H]1NCCN(C(=O)c2ccc3cc(I)c4ccccc4c3c2)[C@H]1C(=O)O (relative stereo) [Compound 18i, (2R*,3S*)-1-(9-Iodophenanthrene-3-carbonyl)piperazine-2,3-dicarboxylic acid]
fold higher affinity for GluK1 compared to 18c (human GluK1 [5]): 1.7 fold | thermal withdrawal latency to radiant heat ([6]; 30 mg/kg i.p., acute, day 7 after PSNI, n=5 per group): increased thermal withdrawal latency in these animals above baseline values | mechanical withdrawal threshold (mechanical allodynia) ([6]; 30 mg/kg i.p., acute, day 7 after PSNI, versus vehicle, n=5 per group): completely reversed the drop in mechanical withdrawal threshold | antinociceptive effects in normal animals ([6]; normal animals before nerve injury (not shown)): exerted antinociceptive effects | inhibition of [3H]kainate binding to wild type GluK3 (wildtype (WT) GluK3): low binding affinity | inhibition of [3H]kainate binding to A660S point mutant of GluK3 [7]: more potently inhibited | fold lower IC50 for GluK1 versus GluK3 (human GluK1 [8]): > 100 fold | AMPAR mediated fEPSP response in the presence of compound, % of slope (native AMPARs; 30 min perfusion, control 100 ± 2%, mean ± s.e.m.): 99 ± 2% | antagonist activity on AMPAR mediated EPSPs in CA3 region of the hippocampus (native AMPARs): no antagonist activity

O=C(O)C1NCCN(C(=O)c2ccc3c(ccc4ccccc43)c2)C1C(=O)O (single isomer, unassigned; (+)) [(+)-4, (+)-1-(Phenanthrene-2-carbonyl)piperazine-2,3-dicarboxylic acid]
fold lower affinity for GluN2D than the (−)-4 isomer (GluN1a/GluN2D NMDAR [9]): 50 fold

O=C(O)C1NCCN(C(=O)c2ccc3c(ccc4ccccc43)c2)C1C(=O)O (stereo not drawn) [(±)-4]
GluK2 antagonist activity (human GluK2): no GluK2 antagonist activity

O=C(O)[C@@H]1[C@H](C(=O)O)NCCN1C(=O)c1ccc2c(ccc3ccccc32)c1 [(−)-4, (−)-1-(Phenanthrene-2-carbonyl)piperazine-2,3-dicarboxylic acid]
fold higher affinity for GluK1 than the (+)-4 enantiomer (human GluK1 [5]): 27 fold | GluK2 antagonist activity (human GluK2): no GluK2 antagonist activity

O=C(O)[C@H]1NCCN(C(=O)c2ccc3ccc4ccccc4c3c2)[C@H]1C(=O)O [Compound 5]
inhibition of [3H]AMPA binding (AMPARs): only very weak inhibitors | selectivity for GluN2D versus GluK1 (GluN1a/GluN2D NMDAR [9]; GluN2D Ki versus GluK1 KB): around 10 fold | GluK2 antagonist activity (human GluK2): no GluK2 antagonist activity

O=C(O)[C@H]1NCCN(C(=O)c2ccc(C#Cc3ccccc3)cc2)[C@H]1C(=O)O [Compound 18k]
inhibition of [3H]AMPA binding (AMPARs): only very weak inhibitors | GluK2 antagonist activity (human GluK2): no GluK2 antagonist activity

O=C(O)[C@H]1NCCN(C(=O)c2ccc(/N=N/c3ccccc3)cc2)[C@H]1C(=O)O [Compound 18l]
inhibition of [3H]AMPA binding (AMPARs): only very weak inhibitors | GluK2 antagonist activity (human GluK2): no GluK2 antagonist activity

O=C(O)c1ccc2cc(C(=O)N3CCN[C@H](C(=O)O)[C@@H]3C(=O)O)ccc2c1 [Compound 19]
IC50 (GluN1a/GluN2C NMDAR): > 100 µM | IC50 (GluN1a/GluN2B NMDAR [2]): > 100 µM | IC50 (GluN1a/GluN2D NMDAR [10]): > 100 µM | IC50 (GluN1a/GluN2A NMDAR [4]): > 100 µM

O=C(O)c1ccc(-c2ccc(C(=O)N3CCN[C@H](C(=O)O)[C@@H]3C(=O)O)cc2)cc1 [Compound 20]
fold lower affinity for GluK1 compared to 34b (human GluK1 [5]): 5 fold | IC50 (GluN1a/GluN2C NMDAR): > 100 µM | IC50 (GluN1a/GluN2B NMDAR [2]): > 100 µM | water solubility (Solubility observations): poor water solubility

O=C(O)[C@H]1NCCN(C(=O)c2ccc(CCc3ccccc3)cc2)[C@H]1C(=O)O [Compound 21]
fold lower affinity for GluK1 compared to 34b (human GluK1 [5]): approximately 2 fold | fold lower affinity for GluK1 compared to (±)-4 (human GluK1 [5]): 9 fold | IC50 (GluN1a/GluN2C NMDAR): > 100 µM | IC50 (GluN1a/GluN2B NMDAR [2]): > 100 µM | antagonism of GluN2D (GluN1a/GluN2D NMDAR [9]; at a concentration of 100 μM): ~ 10% | IC50 (GluN1a/GluN2D NMDAR [10]): > 100 µM | IC50 (GluN1a/GluN2A NMDAR [4]): > 100 µM

O=C(O)[C@H]1NCCN(C(=O)c2ccc(-c3ccccc3)cc2)[C@H]1C(=O)O [Compound 34b]
GluK2 antagonist activity (human GluK2): no GluK2 antagonist activity

O=C(O)[C@@H]1NCCN(C(=O)c2ccc3c(ccc4ccccc43)c2)[C@H]1C(=O)O [Compound 34d]
fold lower affinity for GluK1 compared to (±)-4 (human GluK1 [5]): 8 fold

O=C(O)[C@H]1NCCN(C(=O)c2ccc3c(ccc4cc(Br)ccc43)c2)[C@H]1C(=O)O [Compound 34e]
GluK2 antagonist activity (human GluK2): no GluK2 antagonist activity

O=C(O)[C@H]1NCCN(Cc2ccc3c(ccc4ccccc43)c2)[C@H]1C(=O)O [Compound 34f]
fold lower affinity for GluK1 compared to (±)-4 (human GluK1 [5]): 5 fold

O=C(O)[C@H]1NCCN(C(=O)c2ccc3c(c2)CCc2ccccc2-3)[C@H]1C(=O)O [Compound 34g]
GluK2 antagonist activity (human GluK2): no GluK2 antagonist activity
